Data published in ChEMBL document CHEMBL1138520, “Molecular and conformational determinants of pituitary adenylate cyclase-activating polypeptide (PACAP) for activation of the PAC1 receptor” (J Med Chem, 2009).
Where a SMILES comes first, the peptide text is derived from it.

Key:
[1] = target: T1, Pituitary adenylate cyclase-activating polypeptide type I receptor (Homo sapiens, UniProt P41586); experiment: Displacement of [125I]Ac-PACAP27 from human recombinant PAC1 receptor expressed in CHO cells by gamma- counter; type: cell-based
Target sequence in this assay (P41586 whole entry): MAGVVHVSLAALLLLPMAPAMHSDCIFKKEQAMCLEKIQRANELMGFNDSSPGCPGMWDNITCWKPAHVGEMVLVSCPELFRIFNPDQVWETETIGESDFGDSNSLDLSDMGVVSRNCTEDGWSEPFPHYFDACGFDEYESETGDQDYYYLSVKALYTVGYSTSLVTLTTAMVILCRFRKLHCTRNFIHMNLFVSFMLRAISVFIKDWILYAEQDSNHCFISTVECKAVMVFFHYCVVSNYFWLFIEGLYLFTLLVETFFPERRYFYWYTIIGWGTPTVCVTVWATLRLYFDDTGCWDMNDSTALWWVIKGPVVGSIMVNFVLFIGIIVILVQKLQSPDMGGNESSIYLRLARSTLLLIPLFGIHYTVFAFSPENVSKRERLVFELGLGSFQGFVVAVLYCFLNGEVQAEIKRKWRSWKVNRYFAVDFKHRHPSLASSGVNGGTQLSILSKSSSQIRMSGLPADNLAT

[2] = target: T1, Pituitary adenylate cyclase-activating polypeptide type I receptor; experiment: Agonist activity at human recombinant PAC1 receptor expressed in CHO cells assessed as PACAP38-induced calcium mobilization by FLIPR assay; type: functional, cell-based
Method in brief: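 CHO cells stably expressing recombinant human PAC1, plated 24 h before assay, loaded with fluo-4 AM for 60 min at 37 °C in the dark, then rinsed into HBSS for 15 min at 37 °C. EC50 and efficacy came from nonlinear regression; 4-10 independent assays in duplicate.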
Target sequence in this assay (P41586 whole entry): as above

[3] = target: T1, Pituitary adenylate cyclase-activating polypeptide type I receptor; experiment: Agonist activity at human recombinant PAC1 receptor expressed in CHO cells assessed as PACAP38-induced calcium mobilization by FLIPR assay relative to PACAP38; type: functional, cell-based
Method in brief: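 CHO cells stably expressing recombinant human PAC1, plated 24 h before assay, loaded with fluo-4 AM for 60 min at 37 °C in the dark, then rinsed into HBSS for 15 min at 37 °C. Peptide was added 18 s into a 150 s read (ex 480/em 525 nm), at final concentrations of 1 × 10-12 to 1 × 10^-5 M. Response was normalised to 1 × 10^-5 M PACAP38 on each plate. EC50 and efficacy came from nonlinear regression; 4-10 independent assays in duplicate.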
Target sequence in this assay (P41586 21-468 limits assumed): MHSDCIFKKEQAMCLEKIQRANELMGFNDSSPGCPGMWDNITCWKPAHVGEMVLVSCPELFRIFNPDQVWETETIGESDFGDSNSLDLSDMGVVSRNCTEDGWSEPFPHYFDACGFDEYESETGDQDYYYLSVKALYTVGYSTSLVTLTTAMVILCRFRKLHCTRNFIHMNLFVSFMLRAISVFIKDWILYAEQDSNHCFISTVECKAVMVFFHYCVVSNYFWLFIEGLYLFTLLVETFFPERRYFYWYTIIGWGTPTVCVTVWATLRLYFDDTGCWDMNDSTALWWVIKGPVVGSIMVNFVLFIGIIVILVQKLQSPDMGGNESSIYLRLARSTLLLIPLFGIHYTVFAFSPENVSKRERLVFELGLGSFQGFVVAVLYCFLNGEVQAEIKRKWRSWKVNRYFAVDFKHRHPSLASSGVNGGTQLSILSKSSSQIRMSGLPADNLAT

| Structure (SMILES) | IC50 [1] [nM] | EC50 [2] [nM] | Emax [3] [%] |
| --- | --- | --- | --- |
| CC[C@H](C)[C@H](NC(=O)C(C)(C)NC(=O)[C@H](CC(=O)O)NC(=O)[C@H](CO)NC(=O)[C@@H](N)Cc1cnc[nH]1)C(=O)N[C@@H](Cc1ccccc1)C(=O)N[C@H](C(=O)N[C@@H](CC(=O)O)C(=O)N[C@@H](CO)C(=O)N[C@@H](Cc1ccc(O)cc1)C(=O)N[C@@H](CO)C(=O)N[C@@H](CCCNC(=N)N)C(=O)N[C@@H](Cc1ccc(O)cc1)C(=O)N[C@@H](CCCNC(=N)N)C(=O)N[C@@H](CCCCN)C(=O)N[C@@H](CCC(N)=O)C(=O)N[C@@H](CCSC)C(=O)N[C@@H](C)C(=O)N[C@H](C(=O)N[C@@H](CCCCN)C(=O)N[C@@H](CCCCN)C(=O)N[C@@H](Cc1ccc(O)cc1)C(=O)N[C@@H](CC(C)C)C(=O)N[C@@H](C)C(=O)N[C@@H](C)C(=O)N[C@H](C(=O)N[C@@H](CC(C)C)C(N)=O)C(C)C)C(C)C)[C@@H](C)O | 51.4 | 49.4 | 90.2 |
| CC[C@H](C)[C@H](NC(=O)CNC(=O)[C@H](CC(=O)O)NC(=O)[C@H](CO)NC(=O)[C@@H](N)Cc1cnc[nH]1)C(=O)N[C@@H](CC1CCCCC1)C(=O)N[C@H](C(=O)N[C@@H](CC(=O)O)C(=O)N[C@@H](CO)C(=O)N[C@@H](Cc1ccc(O)cc1)C(=O)N[C@@H](CO)C(=O)N[C@@H](CCCNC(=N)N)C(=O)N[C@@H](Cc1ccc(O)cc1)C(=O)N[C@@H](CCCNC(=N)N)C(=O)N[C@@H](CCCCN)C(=O)N[C@@H](CCC(N)=O)C(=O)N[C@@H](CCSC)C(=O)N[C@@H](C)C(=O)N[C@H](C(=O)N[C@@H](CCCCN)C(=O)N[C@@H](CCCCN)C(=O)N[C@@H](Cc1ccc(O)cc1)C(=O)N[C@@H](CC(C)C)C(=O)N[C@@H](C)C(=O)N[C@@H](C)C(=O)N[C@H](C(=O)N[C@@H](CC(C)C)C(N)=O)C(C)C)C(C)C)[C@@H](C)O | 11 | 8.4 | 105 |
| CC[C@H](C)[C@H](NC(=O)CNC(=O)[C@H](CC(=O)O)NC(=O)C(C)(C)NC(=O)[C@@H](N)Cc1cnc[nH]1)C(=O)N[C@@H](Cc1ccccc1)C(=O)N[C@H](C(=O)N[C@@H](CC(=O)O)C(=O)N[C@@H](CO)C(=O)N[C@@H](Cc1ccc(O)cc1)C(=O)N[C@@H](CO)C(=O)N[C@@H](CCCNC(=N)N)C(=O)N[C@@H](Cc1ccc(O)cc1)C(=O)N[C@@H](CCCNC(=N)N)C(=O)N[C@@H](CCCCN)C(=O)N[C@@H](CCC(N)=O)C(=O)N[C@@H](CCSC)C(=O)N[C@@H](C)C(=O)N[C@H](C(=O)N[C@@H](CCCCN)C(=O)N[C@@H](CCCCN)C(=O)N[C@@H](Cc1ccc(O)cc1)C(=O)N[C@@H](CC(C)C)C(=O)N[C@@H](C)C(=O)N[C@@H](C)C(=O)N[C@H](C(=O)N[C@@H](CC(C)C)C(N)=O)C(C)C)C(C)C)[C@@H](C)O | 9.5 | 10.1 | 104 |
| CC[C@H](C)[C@H](NC(=O)CNC(=O)[C@H](CC(=O)O)NC(=O)[C@H](C)NC(=O)[C@@H](N)Cc1cnc[nH]1)C(=O)N[C@@H](Cc1ccccc1)C(=O)N[C@H](C(=O)N[C@@H](CC(=O)O)C(=O)N[C@@H](CO)C(=O)N[C@@H](Cc1ccc(O)cc1)C(=O)N[C@@H](CO)C(=O)N[C@@H](CCCNC(=N)N)C(=O)N[C@@H](Cc1ccc(O)cc1)C(=O)N[C@@H](CCCNC(=N)N)C(=O)N[C@@H](CCCCN)C(=O)N[C@@H](CCC(N)=O)C(=O)N[C@@H](CCSC)C(=O)N[C@@H](C)C(=O)N[C@H](C(=O)N[C@@H](CCCCN)C(=O)N[C@@H](CCCCN)C(=O)N[C@@H](Cc1ccc(O)cc1)C(=O)N[C@@H](CC(C)C)C(=O)N[C@@H](C)C(=O)N[C@@H](C)C(=O)N[C@H](C(=O)N[C@@H](CC(C)C)C(=O)NCC(=O)N[C@@H](CCCCN)C(=O)N[C@@H](CCCNC(=N)N)C(=O)N[C@@H](Cc1ccc(O)cc1)C(=O)N[C@@H](CCCCN)C(=O)N[C@@H](CCC(N)=O)C(=O)N[C@@H](CCCNC(=N)N)C(=O)N[C@H](C(=O)N[C@@H](CCCCN)C(=O)N[C@@H](CC(N)=O)C(=O)N[C@@H](CCCCN)C(N)=O)C(C)C)C(C)C)C(C)C)[C@@H](C)O (H-HADGIFTDSYSRYRKQMAVKKYLAAVLGKRYKQRVKNK-NH2) | 7.9 | 5.1 | 105 |
| CC[C@H](C)[C@H](NC(=O)CNC(=O)[C@H](CC(=O)O)NC(=O)[C@H](CO)NC(=O)[C@@H](N)Cc1cncn1C)C(=O)N[C@@H](Cc1ccccc1)C(=O)N[C@H](C(=O)N[C@@H](CC(=O)O)C(=O)N[C@@H](CO)C(=O)N[C@@H](Cc1ccc(O)cc1)C(=O)N[C@@H](CO)C(=O)N[C@@H](CCCNC(=N)N)C(=O)N[C@@H](Cc1ccc(O)cc1)C(=O)N[C@@H](CCCNC(=N)N)C(=O)N[C@@H](CCCCN)C(=O)N[C@@H](CCC(N)=O)C(=O)N[C@@H](CCSC)C(=O)N[C@@H](C)C(=O)N[C@H](C(=O)N[C@@H](CCCCN)C(=O)N[C@@H](CCCCN)C(=O)N[C@@H](Cc1ccc(O)cc1)C(=O)N[C@@H](CC(C)C)C(=O)N[C@@H](C)C(=O)N[C@@H](C)C(=O)N[C@H](C(=O)N[C@@H](CC(C)C)C(N)=O)C(C)C)C(C)C)[C@@H](C)O | 15.6 | 52.5 | 96.9 |
| CSCC[C@H](NC(=O)[C@H](CCC(N)=O)NC(=O)[C@H](CCCCN)NC(=O)[C@H](CCCNC(=N)N)NC(=O)[C@H](Cc1ccc(O)cc1)NC(=O)[C@H](CCCNC(=N)N)NC(=O)[C@H](CO)NC(=O)[C@H](Cc1ccc(O)cc1)NC(=O)[C@H](CO)NC(=O)[C@H](CC(=O)O)NC(=O)[C@@H](NC(=O)[C@H](Cc1ccccc1)NC(=O)[C@H](C)NC(=O)CNC(=O)[C@H](CC(=O)O)NC(=O)[C@H](CO)NC(=O)[C@@H](N)Cc1cnc[nH]1)[C@@H](C)O)C(=O)N[C@@H](C)C(=O)N[C@H](C(=O)N[C@@H](CCCCN)C(=O)N[C@@H](CCCCN)C(=O)N[C@@H](Cc1ccc(O)cc1)C(=O)N[C@@H](CC(C)C)C(=O)N[C@@H](C)C(=O)N[C@@H](C)C(=O)N[C@H](C(=O)N[C@@H](CC(C)C)C(N)=O)C(C)C)C(C)C | 60.7 | 39.8 | 99.2 |
| CC[C@H](C)[C@H](NC(=O)CNC(=O)[C@H](CC(=O)O)NC(=O)[C@H](CO)NC(=O)[C@@H](N)Cc1cnc[nH]1)C(=O)N[C@@H](C)C(=O)N[C@H](C(=O)N[C@@H](CC(=O)O)C(=O)N[C@@H](CO)C(=O)N[C@@H](Cc1ccc(O)cc1)C(=O)N[C@@H](CO)C(=O)N[C@@H](CCCNC(=N)N)C(=O)N[C@@H](Cc1ccc(O)cc1)C(=O)N[C@@H](CCCNC(=N)N)C(=O)N[C@@H](CCCCN)C(=O)N[C@@H](CCC(N)=O)C(=O)N[C@@H](CCSC)C(=O)N[C@@H](C)C(=O)N[C@H](C(=O)N[C@@H](CCCCN)C(=O)N[C@@H](CCCCN)C(=O)N[C@@H](Cc1ccc(O)cc1)C(=O)N[C@@H](CC(C)C)C(=O)N[C@@H](C)C(=O)N[C@@H](C)C(=O)N[C@H](C(=O)N[C@@H](CC(C)C)C(N)=O)C(C)C)C(C)C)[C@@H](C)O | 1330 | 462 | 65.3 |

Next, values leading:

| IC50 [1] [nM] | EC50 [2] [nM] | Emax [3] [%] | Structure (SMILES) |
| --- | --- | --- | --- |
| 10.8 | 8.75 | 112 | CC[C@H](C)[C@H](NC(=O)CNC(=O)[C@H](CC(=O)O)NC(=O)[C@H](CO)NC(=O)[C@@H](N)Cc1cnc[nH]1)C(=O)N[C@@H](Cc1ccccc1)C(=O)N[C@@H](C)C(=O)N[C@@H](CC(=O)O)C(=O)N[C@@H](CO)C(=O)N[C@@H](Cc1ccc(O)cc1)C(=O)N[C@@H](CO)C(=O)N[C@@H](CCCNC(=N)N)C(=O)N[C@@H](Cc1ccc(O)cc1)C(=O)N[C@@H](CCCNC(=N)N)C(=O)N[C@@H](CCCCN)C(=O)N[C@@H](CCC(N)=O)C(=O)N[C@@H](CCSC)C(=O)N[C@@H](C)C(=O)N[C@H](C(=O)N[C@@H](CCCCN)C(=O)N[C@@H](CCCCN)C(=O)N[C@@H](Cc1ccc(O)cc1)C(=O)N[C@@H](CC(C)C)C(=O)N[C@@H](C)C(=O)N[C@@H](C)C(=O)N[C@H](C(=O)N[C@@H](CC(C)C)C(N)=O)C(C)C)C(C)C |
| 9.2 | 52.2 | 22.1 | CC[C@H](C)[C@H](NC(=O)CNC(=O)[C@H](CC(N)=O)NC(=O)[C@H](CO)NC(=O)[C@@H](N)Cc1cnc[nH]1)C(=O)N[C@@H](Cc1ccccc1)C(=O)N[C@H](C(=O)N[C@@H](CC(=O)O)C(=O)N[C@@H](CO)C(=O)N[C@@H](Cc1ccc(O)cc1)C(=O)N[C@@H](CO)C(=O)N[C@@H](CCCNC(=N)N)C(=O)N[C@@H](Cc1ccc(O)cc1)C(=O)N[C@@H](CCCNC(=N)N)C(=O)N[C@@H](CCCCN)C(=O)N[C@@H](CCC(N)=O)C(=O)N[C@@H](CCSC)C(=O)N[C@@H](C)C(=O)N[C@H](C(=O)N[C@@H](CCCCN)C(=O)N[C@@H](CCCCN)C(=O)N[C@@H](Cc1ccc(O)cc1)C(=O)N[C@@H](CC(C)C)C(=O)N[C@@H](C)C(=O)N[C@@H](C)C(=O)N[C@H](C(=O)N[C@@H](CC(C)C)C(=O)NCC(=O)N[C@@H](CCCCN)C(=O)N[C@@H](CCCNC(=N)N)C(=O)N[C@@H](Cc1ccc(O)cc1)C(=O)N[C@@H](CCCCN)C(=O)N[C@@H](CCC(N)=O)C(=O)N[C@@H](CCCNC(=N)N)C(=O)N[C@H](C(=O)N[C@@H](CCCCN)C(=O)N[C@@H](CC(N)=O)C(=O)N[C@@H](CCCCN)C(N)=O)C(C)C)C(C)C)C(C)C)[C@@H](C)O (H-HSNGIFTDSYSRYRKQMAVKKYLAAVLGKRYKQRVKNK-NH2) |
| 2040 | 2120 | 35.4 | CC[C@H](C)[C@H](NC(=O)CNC(=O)[C@H](CC(=O)O)NC(=O)[C@H](CO)NC(=O)[C@@H](N)Cc1cnc[nH]1)C(=O)N[C@@H](Cc1ccccc1)C(=O)N(C)[C@H](C(=O)N[C@@H](CC(=O)O)C(=O)N[C@@H](CO)C(=O)N[C@@H](Cc1ccc(O)cc1)C(=O)N[C@@H](CO)C(=O)N[C@@H](CCCNC(=N)N)C(=O)N[C@@H](Cc1ccc(O)cc1)C(=O)N[C@@H](CCCNC(=N)N)C(=O)N[C@@H](CCCCN)C(=O)N[C@@H](CCC(N)=O)C(=O)N[C@@H](CCSC)C(=O)N[C@@H](C)C(=O)N[C@H](C(=O)N[C@@H](CCCCN)C(=O)N[C@@H](CCCCN)C(=O)N[C@@H](Cc1ccc(O)cc1)C(=O)N[C@@H](CC(C)C)C(=O)N[C@@H](C)C(=O)N[C@@H](C)C(=O)N[C@H](C(=O)N[C@@H](CC(C)C)C(N)=O)C(C)C)C(C)C)[C@@H](C)O |
